Screens from PubChem BioAssay.
MrgX1 agonist – human MrgX1 receptor agonism, primary screen | MrgX1-HEK293 cells, Fluo-4 calcium fluorescence, agonist mode; stronger effect = higher value | B-score at 10 µM | actives 0.44% (n = 310,000);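 active = calcium response B-score plate-corrected fluorescence ratio at least 3 library SD, with starting fluorescence B-score inside 5 SD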
Target sequence (Q96LB2 whole entry, looked up): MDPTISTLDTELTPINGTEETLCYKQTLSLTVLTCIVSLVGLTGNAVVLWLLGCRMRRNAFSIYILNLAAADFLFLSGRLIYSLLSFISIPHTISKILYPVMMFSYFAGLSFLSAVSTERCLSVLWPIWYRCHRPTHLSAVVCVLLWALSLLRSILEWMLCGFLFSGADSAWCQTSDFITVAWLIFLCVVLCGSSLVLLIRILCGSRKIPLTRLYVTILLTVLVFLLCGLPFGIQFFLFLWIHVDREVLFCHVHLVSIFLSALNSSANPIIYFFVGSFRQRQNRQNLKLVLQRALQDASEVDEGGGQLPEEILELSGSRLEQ
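times = overnight plating, then 30 min 37 °C plus 30 min room-temperature dye loading | assay system = stable human MrgX1 HEK293 cell line | input = fifteen thousand cells per well | signal = kinetic calcium dye fluorescence, Fluo-4 NW | dosing = compound delivered in addition one of three | read-out = B-scored fluorescence response ratio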
RGS4 inh – human RGS4 inhibition; HEK293 M3R/RGS4 inducible, Fluo-4 calcium flux; stronger effect = higher value; triggered by carbachol at its EC20; actives 0.45% (n = 310,000); AID 463165; B-score at 10 µM;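 active = B-score, a plate-corrected calcium signal, over three deviations above library mean, with baseline fluorescence within five deviations of library mean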;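 note: RGS4 expression induced by doxycycline in cells with stable M3 receptor; B-score is computed from the integrated fluorescence ratio over baseline after carbachol; higher B-score means a larger calcium signal and so more RGS4 inhibition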
Target sequence (P49798 whole entry, looked up): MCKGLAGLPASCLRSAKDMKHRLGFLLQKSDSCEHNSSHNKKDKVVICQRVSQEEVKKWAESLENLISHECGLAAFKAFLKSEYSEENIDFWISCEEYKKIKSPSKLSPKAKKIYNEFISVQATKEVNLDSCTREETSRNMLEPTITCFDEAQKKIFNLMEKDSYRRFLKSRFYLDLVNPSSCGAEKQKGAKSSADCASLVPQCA
MrgX1 antag – antagonists of human MrgX1 receptor | Q96LB2 | MRGX1-HEK293 calcium flux, Fluo-4, BAM8-22 antagonism; stronger effect = lower value | B-score at 10 µM | actives 1.3% (n = 310,000);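 active = calcium-response B-score plate-corrected more than 3 library SD below zero, starting fluorescence within 5 deviations, no agonist response on first addition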;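 note: peak minus trough fluorescence over baseline after final BAM8-22 challenge near maximal dose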
RGS4 act – RGS4 potentiation or activation. AID 463111. actives 0.92% (n = 310,000). HEK293 M3R/inducible RGS4, carbachol calcium flux Fluo4; stronger effect = lower value. B-score at 10 µM;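 active = B-score of the integrated calcium signal more than 4 SD below the library mean, with starting fluorescence not abnormally high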;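 note: negative B-score means reduced calcium response which marks RGS4 activation or potentiation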
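System: HEK293 FlpIn-TREx cells, stable M3R, doxycycline-inducible RGS4. Timing: overnight RGS4 induction, 30 min dye load 37 °C, 20 min compound RT. Also added: carbachol, ECmax concentration. Measured by: Fluo4 fluorescence kinetic imaging of calcium. Evaluation: integrated calcium ratio converted to B score.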
MrgX1 PAM – human MrgX1 positive allosteric modulation, primary screen; Q96LB2; MrgX1-HEK293, Fluo-4 calcium flux, FDSS; stronger effect = higher value; B-score at 10 µM; actives 0.63% (n = 310,000); AID 588675;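 active = plate-corrected calcium response at least 3 library SD above typical, normal starting fluorescence, not activating the receptor alone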;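 note: compound read alongside a low EC10 to EC30 dose of BAM8-22 agonist; peak minus trough fluorescence over baseline measured at the second addition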
* hit, by the source's call; i = inactive; / = not tested or not shown. In the library only some 3.5% were active in any assay of this set; here they are far more common.

SMILES	MrgX1 agonist	RGS4 inh	MrgX1 antag	RGS4 act	MrgX1 PAM
COCCn1c(SCC(=O)Nc2cccc(F)c2)nc2c(c1=O)SCC2	i	i	i	i	i
CCOC(=O)c1sc2nc(C)nc(N3CCCCC3C)c2c1C (stereo unspecified)	i	i	i	-7.3*	i
CCCCNC(=O)COC(=O)c1ccc(NS(=O)(=O)c2ccc3c(c2)OCCO3)cc1	i	i	i	i	i
C#CCOc1c(Cl)cc(/C=C2/C(=O)ON=C2C)cc1OC	i	i	i	i	i
O=C(COC(=O)C1C2CC3OC(=O)C1C3C2)Nc1cccc(Cl)c1 (stereo unspecified)	i	i	i	i	i
CCC(=O)c1ccc(OCC(O)CN(CCc2ccccc2)Cc2ccccc2)cc1 (stereo unspecified)	i	i	i	-8.3*	i
CC(=O)N1N=C(c2ccc(Cl)cc2)OC1c1ccc(C(C)C)cc1 (stereo unspecified)	i	i	i	-7.9*	i
CCOc1ccc(NCc2cccn2-c2nnc(N3CCC(C(=O)NCCCN4C(C)CCCC4C)CC3)s2)cc1 (stereo unspecified)	i	i	i	-7.6*	i
CC(C)C(=O)O/N=C(\N)c1ccc(Oc2ccc(Cl)cc2)c([N+](=O)[O-])c1	i	i	i	-8.6*	i
O=C1NC(=S)S/C1=C/c1ccc(N2CCOCC2)o1	i	i	i	i	i
CC(C)n1nc(C(=O)Nc2nc3ccccc3[nH]2)c2ccccc2c1=O	i	i	i	-9.5*	i
COc1ccc(CCC(=O)NCc2cn3ccccc3n2)cc1	i	i	i	i	i
CCCc1cc(=O)oc2cc(C)cc(OCC(=O)NC3CC3)c12	i	i	i	i	i
COc1ccc(C2C=C(c3ccccc3)Nc3ncnn32)cc1 (stereo unspecified)	i	i	i	i	10*
O=C(N/N=C/c1ccc(O)c(O)c1)NC12CC3CC(CC(C3)C1)C2	i	5.1*	i	i	i
CCN(CC)CCCCN1c2ccccc2Sc2ccccc21	i	i	i	-7.2*	i
N=c1oc2c3c4c(cc2cc1C(=O)Nc1ccccc1)CCCN4CCC3	i	i	i	-9.3*	i
Cc1cc(C)n(C(=O)c2c([N+](=O)[O-])c(C)nn2C)n1	i	i	-7.7*	i	i
COc1ccc(-n2cccc2/C=C2\C(=N)N3N=C(C(C)C)SC3=NC2=O)cc1	i	i	i	i	i
CCCCCn1c(=O)[nH]c2cc(C(=O)NCCN3CCCCC3C)ccc2c1=O (stereo unspecified)	i	i	i	i	i
COc1ccc(NC(=O)COC(=O)c2ccc(OCc3ccccc3Cl)c(OC)c2)c(OC)c1	i	i	-6*	i	i
COc1ccccc1Nc1nnc(SCc2nnc(-c3cc(OC)c(OC)c(OC)c3)o2)s1	i	i	i	i	7.1*
Oc1oc(-c2ccccc2)nc1C=Nc1cccc2ccccc12	i	i	i	-7.2*	i
Cc1ccccc1-c1nc(CS(=O)CC(=O)NC(C)CCc2ccccc2)c(C)o1 (stereo unspecified)	i	i	i	i	i
CCOc1ccc(C(=O)/C=C/Nc2ccc(S(=O)(=O)Nc3onc(C)c3C)cc2)cc1	i	i	i	i	i
SMILES	MrgX1 agonist	RGS4 inh	MrgX1 antag	RGS4 act	MrgX1 PAM
O=C(O)c1ccc(/C=N/NC(=O)c2ccc(NS(=O)(=O)c3cccs3)cc2)cc1	i	i	i	i	i
COc1cc2nc(N(CCCN(C)C)C(=O)c3ccc(C(=O)c4ccccc4)cc3)sc2cc1OC	i	i	i	i	i
COc1cc(/C=N/n2cc(-c3ccccc3)[nH]c2=S)cc(OC)c1O	i	i	i	i	11*
CC(=O)Nc1ccc(/C=N\NC(=O)CNS(=O)(=O)c2ccc([N+](=O)[O-])cc2)cc1	i	i	i	i	i
O=C(/C=C/c1cccc(Br)c1)NCC1CCCCC1	i	i	-7*	i	i
OCCCCNCc1ccc(OCc2ccc(Cl)cc2)cc1	i	i	i	-7.3*	i
O=C(COc1ccccc1)NC(=S)Nc1cccc2cc(O)ccc12	i	i	i	i	i
CCC(C)(C)NC(=O)C(c1ccc(OC)cc1)N(C(=O)CCC(=O)Nc1cc(C)on1)c1ccc(F)cc1 (stereo unspecified)	i	i	i	i	i
O=C1NC(=S)S/C1=C\c1ccc2ccccc2c1	i	i	-4.9*	i	i
CC(C)N1C(=O)S/C(=C/c2ccc(Sc3nc4ccccc4[nH]3)o2)C1=O	i	i	-7*	i	i
CC[N+](C)(CC)CCC/C(=N/O)C(O)(c1ccccc1)c1ccccc1	i	i	i	-9.7*	i
Cc1n[nH]c(C)c1S(=O)(=O)N1CCN(c2ccccn2)CC1	i	i	i	i	i
Nc1nc(Cl)nc(N(c2ccccc2)c2ccccc2)n1	i	i	i	i	i
COc1ccc(Cl)cc1C(=O)NNC(=S)NC(=O)c1ccc(F)c(F)c1	i	i	-5.9*	i	i
CC(=O)NC1=NC(=O)/C(=C/c2cc(C)n(-c3ccc(NC(C)=O)cc3)c2C)S1	i	i	-4.5*	i	i
COc1ccc(CCC(=O)Nc2ncc(C)s2)cc1	i	i	i	i	i
Cc1ccc(C(=O)Nc2c(N)nc(SCC(=O)Nc3cc(C)on3)[nH]c2=O)cc1	i	i	-6.4*	i	i
CCOC(=O)Cc1nnc(NC(=O)CSc2nc3ccccc3[nH]2)s1	i	i	i	i	i
O=C(CCC(=O)OCC(=O)c1ccc([N+](=O)[O-])cc1)Nc1ccccc1Cl	i	i	-5.5*	i	i
CCOc1ccc(N=c2scc(-c3ccc(OC)cc3)n2CCO)cc1	i	i	i	i	i
COc1ccccc1C(=O)NC(CCSC)C(=O)NC1CCCCCC1 (stereo unspecified)	i	i	i	i	i
